In ChEMBL document CHEMBL1127046, “Antitumor agents. 3. Synthesis and biological activity of 4 beta-alkyl derivatives containing hydroxy, amino, and amido groups of 4'-O-demethyl-4-desoxypodophyllotoxin as antitumor agents” (J Med Chem, 1993):
In brackets after ≈: the same amount, converted by molar mass.

How the values were obtained:
ACHN = assay: Inhibition of growth of renal cancer ACHN cell line; assay type: functional; settings: Homo sapiens, read-out: ED50 (the source's name)
Procedure, shortened: (§1)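 Human tumour cell lines plated and grown 24 h in a CO2 incubator, then exposed to compound for 96 or 4 h. Cells counted by hemocytometer. IC50 is the concentration giving 50% reduction in cell number versus untreated control.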

A549 = assay: Inhibition of growth of lung non-small cell carcinoma A-549 cell line; assay type: functional; settings: Homo sapiens, read-out: ED50 (the source's name)
Procedure, shortened: (§2)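 Cells were seeded and cultured for 24 h, then exposed to drug for 96 or 4 h. Cells were counted by hemocytometer. IC50 is the concentration giving a 50% reduction in cell number relative to control.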

[1] = Inhibition of growth of colon carcinoma COLO 2-1 cell line; assay type: functional; settings: Homo sapiens, read-out: ED50 (the source's name); procedure, shortened: as §2
COLO 320DM [2] = assay: Inhibition of growth of colon cancer COLO 320DM cell line; assay type: functional; settings: Homo sapiens, read-out: ED50 (the source's name); procedure, shortened: as §2
Homo sapiens = species on record: Homo sapiens; assay: Inhibition of growth of hepatoma HLE cell line; assay type: functional; settings: read-out: ED50 (the source's name); procedure, shortened: as §2
[3] = Inhibition of growth of renal cancer G-402 cell line; assay type: functional; settings: Homo sapiens, read-out: ED50 (the source's name); procedure, shortened: as §1
[4] = Inhibition of growth of hepatoma HLF cell line; assay type: functional; settings: Homo sapiens, read-out: ED50 (the source's name); procedure, shortened: as §2
L1210 [5] = assay: The number of mice survived for 30 days at the dose of 2.5 (mg/kg/day); assay type: functional, Mus musculus
L1210 [6] = assay: Antitumor activity in vivo expressed as the percentage increase in life span at the dose of 2.5 (mg/kg/day); assay type: functional, Mus musculus
[7] = tested on: Lewis lung carcinoma cell line; assay: Increased life span at the dose of 0.77 (mg/kg/day); assay type: functional, Mus musculus
[8] = tested on: Lewis lung carcinoma cell line; assay: Increased life span at the dose of 1.3 (mg/kg/day); assay type: functional, Mus musculus
[9] = tested on: Lewis lung carcinoma cell line; assay: Increased life span at the dose of 2.3 (mg/kg/day); assay type: functional, Mus musculus
[10] = tested on: Lewis lung carcinoma cell line; assay: Increased life span at the dose of 4 (mg/kg/day) (number of survivors); assay type: functional, Mus musculus
[11] = tested on: Lewis lung carcinoma cell line; assay: Increased life span at the dose of 7 (mg/kg/day); assay type: functional, Mus musculus
[12] = tested on: Lewis lung carcinoma cell line; assay: Mean body weight change after inoculation of 3.2 x 10 e 5 cells iv and administration of compounds iv from days 1-5 at the dose of 0.77 (mg/kg/day); assay type: functional, Mus musculus
Procedure, shortened: (§3)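 Male BDF1 mice (5 weeks) given 3.2 x 10^5 Lewis lung carcinoma cells iv on day 0, then dosed iv on days 1–5. Seven mice per group, 14 controls. Mean body weight change (g) taken from day 0 to day 6.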

[13] = tested on: Lewis lung carcinoma cell line; assay: Mean body weight change after inoculation of 3.2 x 10 e 5 cells iv and administration of compounds iv from days 1-5 at the dose of 2.3 (mg/kg/day); assay type: functional, Mus musculus; procedure, shortened: as §3
[14] = tested on: Lewis lung carcinoma cell line; assay: Percentage inhibition of tumor growth at the Lewis lung dose of 1.3 (mg/kg/ day); assay type: functional, Mus musculus
Procedure, shortened: (§4)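 Lewis lung carcinoma fragments (2 mm3) implanted sc into male BDF1 mice (5 weeks) on day 0. Compound given iv on days 4–8, in saline or saline with 3.5% DMSO and 6.5% Tween 80. Seven mice per group, 10 controls. Percent inhibition from mean tumour weight versus control on day 17; p<0.05, 0.01 or 0.001 versus control.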

[15] = tested on: Lewis lung carcinoma cell line; assay: Percentage inhibition of tumor growth at the Lewis lung dose of 2.3 (mg/kg/ day); assay type: functional, Mus musculus; procedure, shortened: as §4
[16] = tested on: Lewis lung carcinoma cell line; assay: Percentage inhibition of tumor growth at the Lewis lung dose of 4 (mg/kg/ day); assay type: functional, Mus musculus; procedure, shortened: as §4
[17] = tested on: Lewis lung carcinoma cell line; assay: Mean body weight change after inoculation of 3.2 x 10 e 5 cells iv and administration of compounds iv from days 1-5 at the dose of 4 (mg/kg/day); assay type: functional, Mus musculus; procedure, shortened: as §3
[18] = tested on: Lewis lung carcinoma cell line; assay: Mean body weight change after inoculation of 3.2 x 10 e 5 cells iv and administration of compounds iv from days 1-5 at the dose of 7 (mg/kg/day); assay type: functional, Mus musculus; procedure, shortened: as §3
P388 [19] = assay: Cytotoxicity against P388 leukemia; assay type: functional, cell-based; settings: Mus musculus
P388 [20] = assay: Antitumor activity in vivo expressed as the percentage increase in life span at the P388 dose of 0.8 (mg/kg/day); assay type: functional, Mus musculus
Procedure, shortened: (§5)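 P388 leukaemia, 1 × 10^6 cells given sc to male CDF1 mice (5 weeks old) on day 0. Drug was dosed iv on days 1–5 in saline with 3.5% DMSO and 6.5% Tween 80. Groups had 7 mice; controls had 10. ILS was calculated from mean survival time of treated versus control mice, excluding 30-day survivors.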

P388 [21] = assay: Antitumor activity in vivo expressed as the percentage increase in life span at the P388 dose of 1.3 (mg/kg/day); assay type: functional, Mus musculus; procedure, shortened: as §5
P388 [22] = assay: Antitumor activity in vivo expressed as the percentage increase in life span at the P388 dose of 2.3 (mg/kg/day); assay type: functional, Mus musculus; procedure, shortened: as §5
[23] = Inhibition of growth of lung non-small cell carcinoma PC-7 cell line; assay type: functional; settings: Homo sapiens, read-out: ED50 (the source's name); procedure, shortened: as §2
[24] = Inhibition of growth of lung small cell carcinoma RERF-LC-MA cell line; assay type: functional; settings: Homo sapiens; read-out: ED50 (the source's name); procedure, shortened: as §2
SBC-3 = assay: Inhibition of growth of lung small cell carcinoma SBC-3 cell line; assay type: functional; settings: Homo sapiens, read-out: ED50 (the source's name); procedure, shortened: as §1
[25] = Inhibition of DNA topoisomerase II from rat liver measured as 50% reduction in the amount of minicircle DNA relative to the control
Tubulin = Tubulin (Bos taurus, UniProt Q6B856+Q862L2+Q862F3); assay: Drug concentration needed to produce a 50% reduction of bovine brain tubulin polymerization relative to the control
COLO 320DM [26] = assay: Inhibition of growth of colon carcinoma COLO 320DM; assay type: functional; settings: Homo sapiens, read-out: ED50 (the source's name); procedure, shortened: as §2
L1210 [27] = assay: The number of mice survived for 30 days; assay type: functional, Mus musculus
L1210 [28] = assay: Antitumor activity in vivo expressed as the percentage increase in life span at the dose of 10 (mg/kg/day); assay type: functional, Mus musculus
[29] = tested on: Lewis lung carcinoma cell line; assay: Antitumor activity in vivo expressed as the percentage increase in life span at the dose of 4 (mg/kg/day); (p<0.001); assay type: functional, Mus musculus
[30] = tested on: Lewis lung carcinoma cell line; assay: Antitumor activity in vivo expressed as the percentage increase in life span at the dose of 7 (mg/kg/day); (p<0.001); assay type: functional, Mus musculus
[31] = tested on: Lewis lung carcinoma cell line; assay: Antitumor activity in vivo expressed as the percentage increase in life span at the dose of 12 (mg/kg/day); (p<0.001); assay type: functional, Mus musculus
[32] = tested on: Lewis lung carcinoma cell line; assay: Antitumor activity in vivo expressed as the percentage increase in life span at the dose of 2.32 (mg/kg/day); (p<0.005); assay type: functional, Mus musculus
[33] = tested on: Lewis lung carcinoma cell line; assay: Antitumor activity in vivo expressed as the percentage increase in life span at the dose of 21 (mg/kg/day); (p<0.005); assay type: functional, Mus musculus
[34] = tested on: Lewis lung carcinoma cell line; assay: Mean body weight change at the dose of 7 (mg/kg/day); assay type: functional, Mus musculus; procedure, shortened: as §3
[35] = tested on: Lewis lung carcinoma cell line; assay: Mean body weight change at the dose of 12 (mg/kg/day); assay type: functional, Mus musculus; procedure, shortened: as §3
[36] = tested on: Lewis lung carcinoma cell line; assay: Mean body weight change at the dose of 2.3 (mg/kg/day); assay type: functional, Mus musculus; procedure, shortened: as §3
[37] = tested on: Lewis lung carcinoma cell line; assay: Mean body weight change at the dose of 21 (mg/kg/day); assay type: functional, Mus musculus; procedure, shortened: as §3
[38] = tested on: Lewis lung carcinoma cell line; assay: Mean body weight change at the dose of 4 (mg/kg/day); assay type: functional, Mus musculus; procedure, shortened: as §3
P388 [39] = assay: Increased life span at the P388 dose of 4 (mg/kg/day); assay type: functional, Mus musculus; procedure, shortened: as §5
P388 [40] = assay: Increased life span at the P388 dose of 7 (mg/kg/day); assay type: functional, Mus musculus; procedure, shortened: as §5
[41] = tested on: Lewis lung carcinoma cell line; assay: Percentage inhibition of tumor growth at the lewis lung dose of 12 (mg/kg/ day); (p<0.01); assay type: functional, Mus musculus; procedure, shortened: as §4
[42] = tested on: Lewis lung carcinoma cell line; assay: Percentage inhibition of tumor growth at the lewis lung dose of 7 (mg/kg/day); (p<0.05); assay type: functional, Mus musculus; procedure, shortened: as §4
P388 [43] = assay: Increased life span at the P388 dose of 2.3 (mg/kg/day); assay type: functional, Mus musculus; procedure, shortened: as §5

COc1cc([C@@H]2c3cc4c(cc3[C@@H](CCN3CCC(N5CCCCC5)CC3)C3COC(=O)[C@@H]32)OCO4)cc(OC)c1O.Cl.Cl (some centres undefined)
EC50 (ACHN): 1.1 µg/mL | EC50 (A549): 1 µg/mL | EC50 [1]: 13 µg/mL | EC50 (COLO 320DM [2]): 2.1 µg/mL | EC50 (Homo sapiens): 0.31 µg/mL | EC50 [3]: 0.18 µg/mL | EC50 [4]: 2.7 µg/mL | Survivors (L1210 [5]): 6 | ILS max (L1210 [6]): 102% | ILS max [7]: 43% | ILS max [8]: 63% | ILS max [9]: 133% | ILS max [10]: -13% | ILS max [11]: -44% | bwc [12]: 0.3 g | bwc [13]: -0.5 g | Inhibition [14]: 40% | Inhibition [15]: 50% | Inhibition [16]: 91% | bwc [17]: -1.6 g | bwc [18]: -4.1 g | IC50 (P388 [19]): 0.0033 µM | ILS max (P388 [20]): 143% | ILS max (P388 [21]): 202% | ILS max (P388 [22]): 231% | EC50 [23]: 4 µg/mL | EC50 [24]: 35 µg/mL | EC50 (SBC-3): 0.16 µg/mL | IC50 [25]: 29.8 µM | IC50 (Tubulin): > 167 µM

COc1cc([C@@H]2c3cc4c(cc3[C@@H](O[C@@H]3O[C@@H]5CO[C@@H](C)O[C@H]5[C@H](O)[C@H]3O)[C@H]3COC(=O)[C@H]23)OCO4)cc(OC)c1O [ETOPOSIDE]
EC50 (ACHN): 13 µg/mL (≈ 22.1 µM) | EC50 (A549): 2.9 µg/mL (≈ 4.93 µM) | EC50 [1]: 59 µg/mL (≈ 100 µM) | EC50 (COLO 320DM [26]): 14 µg/mL (≈ 23.8 µM) | EC50 (Homo sapiens): 1.5 µg/mL (≈ 2.55 µM) | EC50 [3]: 4.8 µg/mL (≈ 8.16 µM) | EC50 [4]: 19 µg/mL (≈ 32.3 µM) | Survivors (L1210 [27]): 3 | ILS max (L1210 [28]): 102% | ILS max [29]: 24% | ILS max [30]: 21% | ILS max [31]: 81% | ILS max [32]: 17% | ILS max [33]: 91% | bwc [34]: -0.8 g | bwc [35]: -2.6 g | bwc [36]: 0 g | bwc [37]: -3.8 g | bwc [38]: -0.4 g | IC50 (P388 [19]): 0.01 µM | ILS max (P388 [39]): 196% | ILS max (P388 [40]): 226% | EC50 [23]: 35 µg/mL (≈ 59.5 µM) | EC50 [24]: > 59 µg/mL | EC50 (SBC-3): 1.6 µg/mL (≈ 2.72 µM) | IC50 [25]: 59.2 µM | Inhibition [41]: 60% | Inhibition [42]: 39% | ILS max (P388 [43]): 151%
